Experimental data taken from ChEMBL document CHEMBL4177753, “Structural Modification of Natural Product Ganomycin I Leading to Discovery of a α-Glucosidase and HMG-CoA Reductase Dual Inhibitor Improving Obesity and Metabolic Dysfunction in Vivo” (J Med Chem, 2018).
The source made the active and inactive calls. The rule behind the calls is not given here.

Assays:
Mus musculus [1] = experiment: Antiobesity activity in antibiotic-treated ob/ob mouse assessed as reduction in weight gain at 3 mg/kg administered daily via oral gavage for 3 weeks; assay type: functional, organism-based
How it was run: (§1)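 Male ob/ob mice given drinking water with ampicillin (1 g/L), vancomycin and other antibiotics for three weeks. Groups of n = 8 were dosed at 3.0 mg/kg/day by mouth in soybean vehicle, alongside non-antibiotic ob/ob groups. Weight gain and food intake recorded.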

Mus musculus [2] = experiment: Upregulation of Pparg mRNA expression in ob/ob mouse ileum at 3 mg/kg administered daily via oral gavage for 31 days by RNA-seq analysis; assay type: functional, organism-based
Mus musculus [3] = experiment: Hypoglycemic activity in C57BL/6J DIO mouse assessed as decrease in blood glucose AUC at 0.3 to 3 mg/kg administered daily via oral gavage for 25 days by OGTT; assay type: functional, organism-based
How it was run: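 Male ob/ob or high-fat-diet C57BL/6J mice dosed daily by gavage at 0.3–3.0 mg/kg. OGTT: glucose 2 g/kg orally after overnight fast. ITT: insulin 0.6 U/kg i.p. after 4 h fast. Glucometer readings at 0, 40, 80 and 120 min; AUC computed from the curves.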

Mus musculus [4] = experiment: Hypolipidemic activity in antibiotic-treated ob/ob mouse assessed as decrease in plasma triglycerides levels at 3 mg/kg administered daily via oral gavage for 3 weeks; assay type: functional, organism-based
How it was run: (§2)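 Male ob/ob mice pretreated three weeks with ampicillin (1 g/L), vancomycin, neomycin, gentamycin and erythromycin. Groups of n = 8 given 3.0 mg/kg/day orally in soybean vehicle versus vehicle. Plasma and hepatic lipids, fasting glucose, OGTT (glucose 2 g/kg after overnight fast) and HbA1c measured.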

Mus musculus [5] = experiment: Hypolipidemic activity in C57BL/6J DIO mouse assessed as decrease in plasma free fatty acid levels at 0.3 to 3 mg/kg administered daily via oral gavage for 5 weeks; assay type: functional, organism-based
How it was run: (§3)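 High-fat-diet male C57BL/6J mice, n = 8 per group, daily gavage at 0.3–3.0 mg/kg in soybean vehicle for 5 weeks. Serum total cholesterol, triglycerides and free fatty acids measured.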

Mus musculus [6] = experiment: Hypolipidemic activity in ob/ob mouse assessed as decrease in serum total cholesterol levels administered daily via oral gavage for 31 days; assay type: functional, organism-based
Mus musculus [7] = experiment: Antiobesity activity in antibiotic-treated ob/ob mouse assessed as reduction in cumulative food intake at 3 mg/kg administered daily via oral gavage for 18 days; assay type: functional, organism-based; how it was run: as §1
Mus musculus [8] = experiment: Hypolipidemic activity in antibiotic-treated ob/ob mouse assessed as decrease in hepatic total cholesterol levels at 3 mg/kg administered daily via oral gavage for 3 weeks; assay type: functional, organism-based; how it was run: as §2
Mus musculus [9] = experiment: Hypolipidemic activity in ob/ob mouse assessed as decrease in hepatocyte ballooning at 3 mg/kg administered daily via oral gavage for 31 days by oil red O staining-based microscopic method; assay type: functional, organism-based
How it was run: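 Male ob/ob mice dosed by gavage (soybean vehicle); liver and abdominal white adipose tissue fixed in 10% formaldehyde-PBS pH 7.4, paraffin-embedded, sectioned, stained with H&E, Oil Red O or sirius red, and examined by light microscopy.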

Mus musculus [10] = experiment: Toxicity in C57BL/6J mouse assessed as effect on survival at 30 mg/kg administered daily via oral gavage for 3 months; assay type: organism-based; conditions: in vivo
How it was run: (§4)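 Long-term safety study in C57BL/6J mice, 20 male and 20 female, sorted by gender, blood glucose and body weight into four groups (n = 10 each). Treated groups of each sex got 30.0 mg/kg daily by oral gavage in soybean vehicle. Vehicle groups got an equal volume of soybean. Dosing ran three months, with behavior, survival, body weight, blood glucose, liver function and organ coefficients recorded.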

Mus musculus [11] = experiment: Upregulation of ZO-1 mRNA expression in ob/ob mouse ileum at 3 mg/kg administered daily via oral gavage for 31 days by RNA-seq analysis; assay type: functional, organism-based
Mus musculus [12] = experiment: Toxicity in C57BL/6J mouse assessed as effect on free diet blood glucose levels at 30 mg/kg administered daily via oral gavage for 3 months; assay type: organism-based; conditions: in vivo; how it was run: as §4
Mus musculus [13] = experiment: Hypolipidemic activity in C57BL/6J DIO mouse assessed as decrease in serum total cholesterol levels at 0.3 to 3 mg/kg administered daily via oral gavage for 5 weeks; assay type: functional, organism-based; how it was run: as §3
Mus musculus [14] = experiment: Upregulation of Muc-5 mRNA expression in ob/ob mouse ileum at 3 mg/kg administered daily via oral gavage for 31 days by RNA-seq analysis; assay type: functional, organism-based
Mus musculus [15] = experiment: Hypoglycemic activity in C57BL/6J DIO mouse assessed as increase in insulin sensitive index at 0.3 to 3 mg/kg administered daily via oral gavage for 5 weeks; assay type: functional, organism-based
How it was run: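 Male high-fat-diet C57BL/6J mice, daily gavage at 0.3–3.0 mg/kg for 5 weeks. ISI calculated as […].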

[16] = Cmax in Sprague-Dawley rat at 2 mg/kg, po; assay type: ADME, organism-based; parameters: dose 2 mg/kg, route oral; conditions: in vivo
How it was run: (§5)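 Male Sprague-Dawley rats (n = 6, 0.21–0.23 kg), single oral dose 2.0 mg/kg. Orbital blood sampled 0–16 h into heparinized tubes. Plasma was protein-precipitated with methanol, with internal standard added. Quantified by UPLC-ESI(+)-QTOF-MS in SIM mode on a C18 column with a methanol/0.3% formic acid water gradient. Linear range 0.54–107 ng/ml.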

Mus musculus [17] = experiment: Hypolipidemic activity in antibiotic-treated ob/ob mouse assessed as decrease in hepatic triglycerides levels at 3 mg/kg administered daily via oral gavage for 3 weeks; assay type: functional, organism-based; how it was run: as §2
Oscillibacter = experiment: Decrease in Oscillibacter levels in cecum of ob/ob mouse at 3 mg/kg administered daily via oral gavage for 31 days by 16S rRNA gene high-throughput sequencing method; assay type: functional, organism-based
How it was run: (§6)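 Male ob/ob mice dosed daily by gavage at 1.0 or 3.0 mg/kg, compared with vehicle group. DNA extracted from about 150 mg caecum contents. 16S rRNA V3–V4 region amplified and sequenced on Illumina HiSeq PE250. Community compared by NMDS/MRPP; discriminant taxa identified by LEfSe.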

Mus musculus [18] = experiment: Toxicity in C57BL/6J mouse assessed as effect on plasma ALT levels at 30 mg/kg administered daily via oral gavage for 3 months; assay type: organism-based; conditions: in vivo; how it was run: as §4
Mus musculus [19] = experiment: Hypolipidemic activity in ob/ob mouse assessed as decrease in plasma free fatty acid levels administered daily via oral gavage for 31 days; assay type: functional, organism-based
Selenomonas = experiment: Decrease in Selenomonas levels in cecum of ob/ob mouse at 3 mg/kg administered daily via oral gavage for 31 days by 16S rRNA gene high-throughput sequencing method; assay type: functional, organism-based; how it was run: as §6
Mus musculus [20] = experiment: Hypolipidemic activity in ob/ob mouse assessed as decrease in plasma LDL-C levels at 1 mg/kg administered daily via oral gavage for 31 days relative to vehicle-treated control; assay type: functional; parameters: scale not given: the % may be the effect or the level left
Mus musculus [21] = experiment: Hypolipidemic activity in ob/ob mouse assessed as decrease in liver free fatty acid levels at 0.3 to 3 mg/kg administered daily via oral gavage for 31 days; assay type: functional, organism-based
Alphaproteobacteria = experiment: Decrease in Alphaproteobacteria levels in cecum of ob/ob mouse at 1 to 3 mg/kg administered daily via oral gavage for 31 days by 16S rRNA gene high-throughput sequencing method; assay type: functional, organism-based; how it was run: as §6
Mus musculus [22] = experiment: Reduction of plasma LPS levels in ob/ob mouse at 1 mg/kg administered daily via oral gavage for 31 days by ELISA relative to vehicle-treated control; assay type: functional; parameters: scale not given: the % may be the effect or the level left
How it was run: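 Male ob/ob mice treated daily by gavage (soybean vehicle); plasma LPS and TNF-α quantified by ELISA kits. For antibiotic groups, ob/ob mice first received an oral antibiotic cocktail (ampicillin 1 g/L, vancomycin, neomycin, gentamycin, erythromycin) for three weeks, then 3.0 mg/kg/day; n = 8 per group.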

[23] = AUC (0 to t) in Sprague-Dawley rat at 2 mg/kg, po; assay type: ADME, organism-based; conditions: in vivo; how it was run: as §5

For `CC(C)=CCC/C(C)=C/CCC1=C[C@H](c2ccc(C(C)(C)C)cc2)OC1=O`, the Activity (Mus musculus [1]) was “Active”, the Activity (Mus musculus [2]) was “Active” and the Activity (Mus musculus [3]) was “Active”. For the same molecule, the Activity (Mus musculus [4]) was “Active”, the Activity (Mus musculus [5]) was “Active” and the Activity (Mus musculus [6]) was “Dose-dependent effect”. For the same molecule, the Activity (Mus musculus [7]) was “inactive”, the Activity (Mus musculus [8]) was “inactive” and the Activity (Mus musculus [9]) was “Active”. For the same molecule, the Activity (Mus musculus [10]) was “Non-Toxic”, the Activity (Mus musculus [11]) was “Active” and the Activity (Mus musculus [12]) was “Non-Toxic”. For the same molecule, the Activity (Mus musculus [13]) was “Active”, the Activity (Mus musculus [14]) was “Active” and the Activity (Mus musculus [15]) was “Active”. The Cmax [16] was 49.3 ng/mL, the Activity (Mus musculus [17]) was “inactive” and the Activity (Oscillibacter) was “Active”. For the same molecule, the Activity (Mus musculus [18]) was “Non-Toxic”, the Activity (Mus musculus [19]) was “Dose-dependent effect” and the Activity (Selenomonas) was “Active”. For the same molecule, the Activity (Mus musculus [20]) was 43%, the Activity (Mus musculus [21]) was “Active” and the Activity (Alphaproteobacteria) was “Active”. For the same molecule, the Activity (Mus musculus [22]) was 29.8% and the AUC(0-t) [23] was 274 ng·h/mL.
